Experimental findings from ChEMBL document CHEMBL2434857, “Imidazopyridazines as potent inhibitors of Plasmodium falciparum calcium-dependent protein kinase 1 (PfCDPK1): Preparation and evaluation of pyrazole linked analogues” (Bioorg Med Chem Lett, 2013) are described below.

The source made the active and inactive calls. The calls are words filed in the database; no cut-off is given here.

The nature of data set [1]: Inhibition of full length recombinant Plasmodium falciparum CDPK1 using MTIP as substrate assessed as amount of ATP remaining after 1 hr by luminescence assay.
A short description of data set [2]: Lipophilicity, log D of the compound in octanol-phosphate buffered saline at 100 uM after 12 hrs by shake flask method. The class given is physicochemical.
A short description of data set [3]: Apparent permeability of the compound at 50 to 200 uM after 5 hrs by PAMPA. Type of data set: ADME.
Data set [4] relates to Plasmodium falciparum. As to the kind of experiment: Antiparasitic activity against Plasmodium falciparum assessed as parasite growth inhibition after 48 hrs by hydroethidine staining-based flow cytometric analysis. Type of data set: functional, organism-based. The gist of the method: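 Compounds diluted into 2% DMSO were added to cultured parasites 24 h post-invasion and incubated under static conditions. Cells were harvested 48 h later and stained for parasite DNA with hydroethidine for flow cytometry. Growth inhibition (%) = (1 − parasitaemia of treated culture / parasitaemia of control culture) × 100, and EC50 was derived from it.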

Data set [5] deals with MAP kinase-interacting serine/threonine-protein kinase 1 (Homo sapiens) (UniProt Q9BUB5). As to the kind of experiment: Inhibition of human MNK1 at 1 uM.
For data set [6], the target named is Fibroblast growth factor receptor 1 (Homo sapiens) (UniProt P11362). Briefly: Inhibition of human FGFR1 at 1 uM.
Data set [7] concerns the target Receptor tyrosine-protein kinase erbB-4 (Homo sapiens) (UniProt Q15303). As to the kind of experiment: Inhibition of human HER4 at 1 uM.
For data set [8], the species on record is Homo sapiens. Briefly: Inhibition of human VEGFR at 1 uM.
Data set [9] concerns the target Tyrosine-protein kinase Yes (Homo sapiens) (UniProt P07947). As to the kind of experiment: Inhibition of human YES1 at 1 uM.
In data set [10] the target is Ephrin type-A receptor 2 (Homo sapiens) (UniProt P29317). As to the kind of experiment: Inhibition of human EPHA2 at 1 uM.
For data set [11], the target named is Tyrosine-protein kinase Lck (Homo sapiens) (UniProt P06239). As to the kind of experiment: Inhibition of human LCK at 1 uM.
Data set [12] deals with Interleukin-1 receptor-associated kinase 4 (Homo sapiens) (UniProt Q9NWZ3). As to the kind of experiment: Inhibition of human IRAK4 at 1 uM.
The target in data set [13] is Proto-oncogene tyrosine-protein kinase Src (Homo sapiens) (UniProt P12931). Briefly: Inhibition of human SRC at 1 uM.
Data set [14] addresses Mitogen-activated protein kinase kinase kinase 9 (Homo sapiens) (UniProt P80192). Briefly: Inhibition of human MLK1 at 1 uM.
Data set [15] deals with Mitogen-activated protein kinase kinase kinase 11 (Homo sapiens) (UniProt Q16584). As to the kind of experiment: Inhibition of human MLK3 at 1 uM.
The target in data set [16] is Misshapen-like kinase 1 (Homo sapiens) (UniProt Q8N4C8). As to the kind of experiment: Inhibition of human MINK1 at 1 uM.
Data set [17] addresses Mitogen-activated protein kinase kinase kinase kinase 2 (Homo sapiens) (UniProt Q12851). As to the kind of experiment: Inhibition of human GCK at 1 uM.
Data set [18] has as its target NUAK family SNF1-like kinase 1 (Homo sapiens) (UniProt O60285). As to the kind of experiment: Inhibition of human NUAK1 at 1 uM.
The target of data set [19] is Serine/threonine-protein kinase pim-1 (Homo sapiens) (UniProt P11309). Briefly: Inhibition of human PIM1 at 1 uM.
The target of data set [20] is Serine/threonine-protein kinase Chk1 (Homo sapiens) (UniProt O14757). As to the kind of experiment: Inhibition of human CHK1 at 1 uM.
The target of data set [21] is Serine/threonine-protein kinase Chk2 (Homo sapiens) (UniProt O96017). As to the kind of experiment: Inhibition of human CHK2 at 1 uM.
The target in data set [22] is Aurora kinase B (Homo sapiens) (UniProt Q96GD4). Briefly: Inhibition of human Aurora kinase B at 1 uM.
Data set [23] has as its target Ribosomal protein S6 kinase alpha-5 (Homo sapiens) (UniProt O75582). As to the kind of experiment: Inhibition of human MSK1 at 1 uM.
The target in data set [24] is Myosin light chain kinase, smooth muscle (Homo sapiens) (UniProt Q15746). As to the kind of experiment: Inhibition of human SmMLCK at 1 uM.
The target in data set [25] is Serine/threonine-protein kinase D1 (Homo sapiens) (UniProt Q15139). As to the kind of experiment: Inhibition of human PKD1 at 1 uM.
Data set [26] deals with Serine/threonine-protein kinase N2 (Homo sapiens) (UniProt Q16513). Briefly: Inhibition of human PRK2 at 1 uM.
Data set [27] concerns the target Serine/threonine-protein kinase PAK 4 (Homo sapiens) (UniProt O96013). Briefly: Inhibition of human PAK4 at 1 uM.
For data set [28], the target named is Dual specificity tyrosine-phosphorylation-regulated kinase 1A (Homo sapiens) (UniProt Q13627). Briefly: Inhibition of human DRYK1A at 1 uM.
The species entered for data set [29] is Homo sapiens. Briefly: Inhibition of human CK1 at 1 uM.
Data set [30] addresses Casein kinase II (Homo sapiens) (UniProt P67870+P68400+P19784). As to the kind of experiment: Inhibition of human CK2 at 1 uM. Type of data set: protein-complex assay.
Data set [31] deals with MAP/microtubule affinity-regulating kinase 3 (Homo sapiens) (UniProt P27448). As to the kind of experiment: Inhibition of human MARK3 at 1 uM.
The target in data set [32] is Serine/threonine-protein kinase BRSK2 (Homo sapiens) (UniProt Q8IWQ3). As to the kind of experiment: Inhibition of human BRSK2 at 1 uM.
Data set [33] addresses Phosphorylase kinase (Homo sapiens) (UniProt P15735+P46020+P46019+Q93100+Q16816). As to the kind of experiment: Inhibition of human PHK at 1 uM. Type of data set: protein-complex assay.
Data set [34] concerns the target Rho-associated protein kinase 2 (Homo sapiens) (UniProt O75116). As to the kind of experiment: Inhibition of human ROCK2 at 1 uM.
In data set [35] the target is MAP kinase-interacting serine/threonine-protein kinase 2 (Homo sapiens) (UniProt Q9HBH9). As to the kind of experiment: Inhibition of human MNK2 at 1 uM.
Data set [36] deals with Tyrosine-protein kinase BTK (Homo sapiens) (UniProt Q06187). As to the kind of experiment: Inhibition of human BTK at 1 uM.
Data set [37] concerns the target Maternal embryonic leucine zipper kinase (Homo sapiens) (UniProt Q14680). As to the kind of experiment: Inhibition of human MELK at 1 uM.
In data set [38] the target is Serine/threonine-protein kinase 3 (Homo sapiens) (UniProt Q13188). Briefly: Inhibition of human MST2 at 1 uM.
Data set [39] addresses Ribosomal protein S6 kinase alpha-1 (Homo sapiens) (UniProt Q15418). As to the kind of experiment: Inhibition of human RSK1 at 1 uM.

Chain of Proto-oncogene tyrosine-protein kinase Src (Homo sapiens) (P12931 2-536 limits assumed): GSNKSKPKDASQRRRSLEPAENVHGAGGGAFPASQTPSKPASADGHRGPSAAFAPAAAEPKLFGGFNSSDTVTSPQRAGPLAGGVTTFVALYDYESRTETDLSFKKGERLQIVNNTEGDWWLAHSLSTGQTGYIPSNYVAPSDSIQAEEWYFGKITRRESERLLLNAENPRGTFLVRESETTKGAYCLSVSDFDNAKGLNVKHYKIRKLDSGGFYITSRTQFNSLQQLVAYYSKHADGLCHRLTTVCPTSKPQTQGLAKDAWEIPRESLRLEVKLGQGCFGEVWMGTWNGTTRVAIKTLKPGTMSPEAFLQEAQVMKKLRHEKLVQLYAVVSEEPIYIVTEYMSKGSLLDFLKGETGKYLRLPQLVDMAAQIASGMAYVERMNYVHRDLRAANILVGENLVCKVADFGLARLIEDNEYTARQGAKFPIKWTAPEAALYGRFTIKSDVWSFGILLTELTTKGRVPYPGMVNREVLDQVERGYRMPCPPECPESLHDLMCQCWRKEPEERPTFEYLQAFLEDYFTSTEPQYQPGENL
Chain of Mitogen-activated protein kinase kinase kinase 11 (Homo sapiens) (Q16584 whole entry, looked up): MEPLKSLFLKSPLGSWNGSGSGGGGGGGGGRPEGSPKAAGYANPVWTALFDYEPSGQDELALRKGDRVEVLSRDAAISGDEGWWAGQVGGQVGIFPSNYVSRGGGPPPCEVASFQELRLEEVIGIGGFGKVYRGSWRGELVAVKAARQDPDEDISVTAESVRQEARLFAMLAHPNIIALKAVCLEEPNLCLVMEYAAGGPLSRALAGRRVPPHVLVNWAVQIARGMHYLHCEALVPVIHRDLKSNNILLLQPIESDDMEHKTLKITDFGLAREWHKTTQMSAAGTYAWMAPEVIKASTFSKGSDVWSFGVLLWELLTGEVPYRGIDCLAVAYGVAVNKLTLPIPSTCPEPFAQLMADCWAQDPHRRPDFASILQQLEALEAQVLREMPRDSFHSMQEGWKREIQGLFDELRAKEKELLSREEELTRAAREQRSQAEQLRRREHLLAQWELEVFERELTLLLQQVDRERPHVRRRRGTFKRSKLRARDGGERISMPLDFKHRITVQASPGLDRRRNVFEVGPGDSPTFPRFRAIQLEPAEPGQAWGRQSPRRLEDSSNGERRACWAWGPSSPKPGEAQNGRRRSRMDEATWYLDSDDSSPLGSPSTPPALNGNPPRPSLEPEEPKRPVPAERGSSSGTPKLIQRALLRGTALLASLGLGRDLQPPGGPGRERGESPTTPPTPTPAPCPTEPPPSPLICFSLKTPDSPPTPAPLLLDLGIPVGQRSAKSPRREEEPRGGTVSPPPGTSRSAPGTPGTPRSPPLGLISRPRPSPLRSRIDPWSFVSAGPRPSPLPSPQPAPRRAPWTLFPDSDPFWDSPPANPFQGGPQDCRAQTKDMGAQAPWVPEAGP
Chain of Mitogen-activated protein kinase kinase kinase kinase 2 (Homo sapiens) (Q12851 whole entry): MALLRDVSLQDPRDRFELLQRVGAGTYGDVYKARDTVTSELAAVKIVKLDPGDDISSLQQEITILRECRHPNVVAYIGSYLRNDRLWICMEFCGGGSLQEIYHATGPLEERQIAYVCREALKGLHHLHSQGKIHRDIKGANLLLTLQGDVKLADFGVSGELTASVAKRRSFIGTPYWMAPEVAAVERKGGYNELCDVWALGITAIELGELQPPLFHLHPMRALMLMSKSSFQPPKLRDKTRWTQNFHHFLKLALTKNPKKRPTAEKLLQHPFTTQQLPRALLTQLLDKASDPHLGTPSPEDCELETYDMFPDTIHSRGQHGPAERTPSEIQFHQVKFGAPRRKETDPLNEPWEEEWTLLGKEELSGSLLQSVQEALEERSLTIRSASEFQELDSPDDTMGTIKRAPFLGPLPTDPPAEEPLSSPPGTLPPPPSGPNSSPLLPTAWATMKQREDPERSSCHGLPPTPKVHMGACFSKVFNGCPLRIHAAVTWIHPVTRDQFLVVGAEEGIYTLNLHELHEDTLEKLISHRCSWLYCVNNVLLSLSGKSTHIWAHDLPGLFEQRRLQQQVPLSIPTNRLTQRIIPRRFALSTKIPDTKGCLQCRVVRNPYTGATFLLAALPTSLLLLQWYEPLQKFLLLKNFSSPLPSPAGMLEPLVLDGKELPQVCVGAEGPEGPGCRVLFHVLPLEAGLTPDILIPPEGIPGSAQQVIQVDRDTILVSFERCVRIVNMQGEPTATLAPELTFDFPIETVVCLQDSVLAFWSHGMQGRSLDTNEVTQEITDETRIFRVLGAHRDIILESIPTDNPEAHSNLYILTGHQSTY
Chain of Receptor tyrosine-protein kinase erbB-4 (Homo sapiens) (Q15303 whole entry): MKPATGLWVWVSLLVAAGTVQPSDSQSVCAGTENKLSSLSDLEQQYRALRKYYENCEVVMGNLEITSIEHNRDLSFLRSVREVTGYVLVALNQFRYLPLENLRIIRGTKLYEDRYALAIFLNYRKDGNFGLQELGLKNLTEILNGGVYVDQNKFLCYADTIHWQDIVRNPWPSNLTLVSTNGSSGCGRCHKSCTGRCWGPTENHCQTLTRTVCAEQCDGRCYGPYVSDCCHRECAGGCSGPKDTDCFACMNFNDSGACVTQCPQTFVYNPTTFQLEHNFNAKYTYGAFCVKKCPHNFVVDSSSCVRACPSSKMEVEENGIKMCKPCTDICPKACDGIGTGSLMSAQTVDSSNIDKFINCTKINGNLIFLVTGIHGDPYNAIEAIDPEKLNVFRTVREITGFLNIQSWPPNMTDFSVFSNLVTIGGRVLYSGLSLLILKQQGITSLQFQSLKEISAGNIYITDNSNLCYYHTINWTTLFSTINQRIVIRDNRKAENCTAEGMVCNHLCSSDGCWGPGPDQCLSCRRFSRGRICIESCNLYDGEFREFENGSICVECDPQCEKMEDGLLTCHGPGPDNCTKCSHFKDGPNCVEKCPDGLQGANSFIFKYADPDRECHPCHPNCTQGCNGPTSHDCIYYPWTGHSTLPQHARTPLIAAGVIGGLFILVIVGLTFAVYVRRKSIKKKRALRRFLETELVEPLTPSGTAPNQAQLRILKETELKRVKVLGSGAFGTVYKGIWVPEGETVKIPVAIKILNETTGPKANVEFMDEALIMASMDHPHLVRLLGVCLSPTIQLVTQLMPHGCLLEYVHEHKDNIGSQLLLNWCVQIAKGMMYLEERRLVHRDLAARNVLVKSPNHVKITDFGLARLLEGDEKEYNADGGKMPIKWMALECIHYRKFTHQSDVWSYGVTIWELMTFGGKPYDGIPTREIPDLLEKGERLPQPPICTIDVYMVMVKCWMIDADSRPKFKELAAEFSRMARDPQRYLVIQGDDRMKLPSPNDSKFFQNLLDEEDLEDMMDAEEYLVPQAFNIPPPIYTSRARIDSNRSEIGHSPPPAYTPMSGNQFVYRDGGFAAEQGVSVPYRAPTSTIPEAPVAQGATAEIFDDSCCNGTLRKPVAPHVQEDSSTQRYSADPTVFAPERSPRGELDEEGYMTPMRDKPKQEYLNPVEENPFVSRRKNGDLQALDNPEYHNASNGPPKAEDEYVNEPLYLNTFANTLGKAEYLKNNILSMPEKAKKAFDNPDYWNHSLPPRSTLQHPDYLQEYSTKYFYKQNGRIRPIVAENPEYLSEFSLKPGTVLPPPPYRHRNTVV
Chain of Serine/threonine-protein kinase Chk1 (Homo sapiens) (O14757 whole entry): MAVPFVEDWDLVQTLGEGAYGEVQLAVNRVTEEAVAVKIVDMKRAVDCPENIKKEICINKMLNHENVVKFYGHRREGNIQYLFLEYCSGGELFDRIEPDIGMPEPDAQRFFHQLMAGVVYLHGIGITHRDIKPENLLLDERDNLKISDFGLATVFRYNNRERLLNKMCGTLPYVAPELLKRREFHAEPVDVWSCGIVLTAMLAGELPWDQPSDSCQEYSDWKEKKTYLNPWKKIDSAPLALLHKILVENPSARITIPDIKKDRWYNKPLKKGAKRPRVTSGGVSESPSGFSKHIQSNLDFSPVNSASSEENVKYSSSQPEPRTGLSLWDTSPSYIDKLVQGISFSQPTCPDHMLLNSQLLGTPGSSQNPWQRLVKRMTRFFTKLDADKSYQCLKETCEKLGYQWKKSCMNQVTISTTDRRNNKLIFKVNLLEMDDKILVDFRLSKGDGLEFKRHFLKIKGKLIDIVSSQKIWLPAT
Chain of Serine/threonine-protein kinase pim-1 (Homo sapiens) (P11309 whole entry, looked up): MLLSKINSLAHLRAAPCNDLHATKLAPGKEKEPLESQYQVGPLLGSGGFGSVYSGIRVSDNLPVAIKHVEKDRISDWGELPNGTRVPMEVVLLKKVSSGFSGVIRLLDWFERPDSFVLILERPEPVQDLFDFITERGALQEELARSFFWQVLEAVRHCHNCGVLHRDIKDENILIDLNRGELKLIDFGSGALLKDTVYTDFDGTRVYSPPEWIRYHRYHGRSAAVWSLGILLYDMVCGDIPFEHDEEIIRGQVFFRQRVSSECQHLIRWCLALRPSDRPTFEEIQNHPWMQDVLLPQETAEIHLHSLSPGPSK
Chain of NUAK family SNF1-like kinase 1 (Homo sapiens) (O60285 whole entry): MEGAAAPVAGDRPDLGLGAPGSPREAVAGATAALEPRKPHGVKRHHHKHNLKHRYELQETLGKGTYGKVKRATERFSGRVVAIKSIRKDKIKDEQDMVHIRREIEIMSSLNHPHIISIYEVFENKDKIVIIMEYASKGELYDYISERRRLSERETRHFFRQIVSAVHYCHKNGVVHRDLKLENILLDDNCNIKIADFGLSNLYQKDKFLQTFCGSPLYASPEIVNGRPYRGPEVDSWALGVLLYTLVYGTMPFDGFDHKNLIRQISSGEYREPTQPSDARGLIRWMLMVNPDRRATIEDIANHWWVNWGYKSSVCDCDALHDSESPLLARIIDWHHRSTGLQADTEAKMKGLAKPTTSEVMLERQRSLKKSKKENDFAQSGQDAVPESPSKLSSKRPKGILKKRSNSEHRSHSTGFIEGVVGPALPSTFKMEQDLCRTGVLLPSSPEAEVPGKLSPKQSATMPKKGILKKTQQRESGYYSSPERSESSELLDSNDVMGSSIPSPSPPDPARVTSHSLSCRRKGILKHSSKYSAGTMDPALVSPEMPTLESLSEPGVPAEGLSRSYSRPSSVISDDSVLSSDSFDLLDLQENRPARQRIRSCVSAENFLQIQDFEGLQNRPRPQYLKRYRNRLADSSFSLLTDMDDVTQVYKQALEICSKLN

On to `CN1CCC(Nc2ccc3ncc(-c4cnn(-c5ccccc5)c4)n3n2)CC1`, for which the IC50 in [1] was found to be 71 nM.
As for `CN1CCC(Nc2ccc3ncc(-c4cnn(Cc5ccccc5F)c4)n3n2)CC1`, the logD at 12 h, 100 µM in data set [2] amounted to 3. Further, the IC50 in [1] stood at 331 nM.
Regarding `CN1CCC(Nc2ccc3ncc(-c4cnn(C5CCCC5)c4)n3n2)CC1`, the IC50 in data set [1] is 1980 nM.
In the case of `CN1CCC(Nc2ccc3ncc(-c4cnn(-c5cccc(F)c5)c4)n3n2)CC1`, in data set [3], the Papp at 5 h, up to 200 µM was 11 ×10⁻⁶ cm/s. Further, the EC50 in data set [4] is 394 nM. In data set [2], this compound showed a logD at 12 h, 100 µM of 3.1. Moreover, in [1], the IC50 is 20 nM.
As for `c1ccc(-n2cc(-c3cnc4ccc(NC5CCNCC5)nn34)cn2)cc1`, the inhibition result in data set [5], in data set [6], in data set [7], in [8], in data set [9] and in data set [10] was “Active” each time. Also, the inhibition result in data set [11], in data set [12], in data set [13], in data set [14], in data set [15] and in data set [16] was “Active” throughout. The inhibition result in data set [17], in [18], in data set [19], in data set [20], in [21] and in [22] was “Active” throughout. For the same compound, the inhibition entry in data set [23], in [24], in data set [25] and in [26] was “Active” throughout.
As for `CN1CCC(Nc2ccc3ncc(-c4cnn(-c5ncccc5F)c4)n3n2)CC1`, the logD at 12 h, 100 µM in data set [2] amounted to 2.9.
On the same count and under the same terms, next, `Cc1cc(F)ccc1-n1cc(-c2cnc3ccc(NC4CCN(C)CC4)nn23)cn1`: 2.9.
Turning to `CN1CCC(Nc2ccc3ncc(-c4cnn(-c5ccc(C#N)cc5)c4)n3n2)CC1`, the inhibition result in [27], in [28], in data set [29], in [30], in [31] and in data set [32] was “Active” in each case. Moreover, the inhibition result in [33], in data set [34], in [35], in data set [36], in data set [37] and in data set [38] was “Active” throughout. The inhibition entry in [39], in data set [5], in data set [7], in [8], in data set [9] and in [10] was “Active” in each case. Moreover, the inhibition result in [12], in [13], in data set [14], in data set [15], in [16] and in data set [17] was “Active” in each case. In addition, the inhibition entry in data set [18], in data set [19], in data set [20], in [24] and in [26] was “Active” in each case.
Consider `CN1CCC(Nc2ccc3ncc(-c4cnn(-c5ccc(F)cc5F)c4)n3n2)CC1`, for which the logD at 12 h, 100 µM in [2] was found to be 2.9.
As to `CN1CCC(Nc2ccc3ncc(-c4cnn(-c5ccc(F)cc5)c4)n3n2)CC1`, the EC50 in [4] is 561 nM. Also, the logD at 12 h, 100 µM in data set [2] came to 2.8. Besides, in data set [1], the IC50 is 45 nM.
`CN1CCC(Nc2ccc3ncc(-c4cnn(-c5ccc(F)cn5)c4)n3n2)CC1` showed a logD at 12 h, 100 µM in data set [2] of 2.9.
